Data from BindingDB's records for doi:10.1021/acs.jmedchem.7b00861 (Leiden University, 2017).
Several values for one entry are separate records, joined by “and”; a condition that tells them apart may be missing. Equal entries are not always repeated.

Legend:
[1] = biological target: T1, Cannabinoid receptor 1 (Homo sapiens, UniProt P21554); assay: Antagonist activity at recombinant human CB1 receptor expressed in HEK293 cell membranes assessed as inhibition of CP55940-induced [35S]GTPgammaS binding preincubated for 1 hr followed by CP55940 addition and subsequent incubation with [35S]GTPgammaS measured after 30 mins by scintillation spectrometry
Summary of the method: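 Antagonism was measured by [35S]GTPγS binding at 30 °C on membranes of HEK-293 cells stably expressing recombinant human CB1.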

[2] = biological target: T1, Cannabinoid receptor 1; assay: Displacement of [3H]CP55940 from recombinant human CB1 receptor expressed in beta-galactosidase expressing CHOK1 cell membranes after 60 mins by scintillation spectrometry

T1 sequence (P21554 whole entry): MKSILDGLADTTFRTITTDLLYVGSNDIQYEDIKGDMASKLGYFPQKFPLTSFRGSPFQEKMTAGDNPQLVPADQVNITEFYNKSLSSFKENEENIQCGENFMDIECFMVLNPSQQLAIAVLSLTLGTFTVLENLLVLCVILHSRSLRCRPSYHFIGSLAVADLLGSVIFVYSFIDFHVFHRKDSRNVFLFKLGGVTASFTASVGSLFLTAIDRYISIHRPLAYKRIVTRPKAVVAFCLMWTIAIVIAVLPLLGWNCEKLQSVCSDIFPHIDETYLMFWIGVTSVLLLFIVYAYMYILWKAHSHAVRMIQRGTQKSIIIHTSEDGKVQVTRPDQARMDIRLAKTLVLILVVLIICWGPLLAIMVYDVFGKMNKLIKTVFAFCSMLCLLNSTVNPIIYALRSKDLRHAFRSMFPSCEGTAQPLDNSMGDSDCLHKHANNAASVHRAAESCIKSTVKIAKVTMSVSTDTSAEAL

SMILES	IC50 [1]	Ki [2] [nM]
Cc1c(C(=O)N[C@@H]2CCCC[C@@H]2O)nc(-c2ccc(Cl)cc2Cl)n1-c1ccc(OS(=O)(=O)CCC(F)(F)F)cc1	1.58 nM	
Cc1c(C(=O)N[C@@H]2CCCC[C@@H]2N(C)C)nc(-c2ccc(Cl)cc2Cl)n1-c1ccc(OS(=O)(=O)CCC(F)(F)F)cc1	79 nM and 83 nM	2.5
Cc1c(C(=O)NN2CCCCC2)nc(-c2ccc(Cl)cc2Cl)n1-c1ccc(OCCC(F)(F)F)cc1	5.01 nM	0.794
Cc1c(C(=O)NN2CCCCC2)nc(-c2ccc(Cl)cc2Cl)n1-c1ccc(OCCCC(F)(F)F)cc1		0.2
CCCCS(=O)(=O)Oc1ccc(-n2c(-c3ccc(Cl)cc3Cl)nc(C(=O)NN3CCCCC3)c2C)cc1		0.126
Cc1c(C(=O)NN2CCCCC2)nc(-c2ccc(Cl)cc2Cl)n1-c1ccc(OS(=O)(=O)CCCC(F)(F)F)cc1		0.1
Cc1c(C(=O)N[C@H]2CCC[C@H](O)C2)nc(-c2ccc(Cl)cc2Cl)n1-c1ccc(OS(=O)(=O)CCC(F)(F)F)cc1	1.26 nM	
Cc1c(C(=O)N[C@@H]2CCCC[C@H]2O)nc(-c2ccc(Cl)cc2Cl)n1-c1ccc(OS(=O)(=O)CCC(F)(F)F)cc1		0.2
Cc1c(C(=O)N[C@H]2CCCC[C@H]2N)nc(-c2ccc(Cl)cc2Cl)n1-c1ccc(OS(=O)(=O)CCC(F)(F)F)cc1	6.3 nM	0.316
Cc1c(C(=O)Nc2ccc(F)nc2)nc(-c2ccc(Cl)cc2Cl)n1-c1ccc(OS(=O)(=O)CCC(F)(F)F)cc1		0.1
Cc1c(C(=O)Nc2ccc(C(F)(F)F)cn2)nc(-c2ccc(Cl)cc2Cl)n1-c1ccc(OS(=O)(=O)CCC(F)(F)F)cc1		0.126
Cc1c(C(=O)NN2CCCCC2)nc(-c2ccc(Cl)cc2Cl)n1-c1ccc(OS(=O)(=O)CCC(C)(C)C)cc1	2 nM	0.501
Cc1c(C(=O)NN2CCCCC2)nc(-c2ccc(Cl)cc2Cl)n1-c1ccc(OS(=O)(=O)CCC(F)(F)F)cc1		0.126
